zfTRPN1 agonist = activates the zebrafish TRPN1 channel; HEK293 zebrafish TRPN1-YFP, Fluo-8 calcium fluorescence; 100% = response to 87 µM carbachol; AID 1424; 220,000 compounds, 0.18% hits; activation, % at 3 µM;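 active = activation above its plate's cutoff, the mean activation of test wells on that plate plus 3 SD, cut at about 19% in these data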
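Material: zebrafish TRPN1-YFP in HEK293 cells. Doses: one dose of 3 µM, 0.3% DMSO. Incubation: dye 1 h 37 °C plus 30 min RT. Measured by: intracellular calcium fluorescence with Fluo-8.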
CRFR2-BP ag = CRF-BP/CRF-R2 complex agonism; HEK293 CRF-R2/CRF-BP, calcium dye fluorescence (FLIPR); percent of saturating CRF peptide response; activation, % at 13.2 µM; 350,000 compounds, 0.46% hits;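 active = activation of at least 50%, plus an integration ratio under a set limit after plate pattern correction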
GPR7 antagonist = blocks human GPR7 receptor signaling. P48145. GPR7-expressing cells, fluorescence antagonist assay. inhibition, % at 4.4 µM. AID 1861. 290,000 compounds, 1.1% hits; in the data active = inhibition above about 16%, passing the limit was not always enough;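 note: cells stimulated with the agonist NPW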
CRFR2-BP antag = blocks CRF-induced signaling of the CRF-BP/CRF-R2 complex; HEK293 CRF-R2/CRF-BP, CRF-induced calcium fluorescence; AID 588475; inhibition, % at 11.8 µM; 350,000 compounds, 0.59% hits;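 active = inhibition of the ligand-induced calcium signal above about 50% at the single tested concentration, limit read from the data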
TRPML3 ag = agonists of human TRPML3 channel; HEK293 TRPML3-YFP, Fluo-8 calcium fluorescence; 100% = the carbachol control signal; AID 1448; Q8TDD5; 220,000 compounds, 0.29% hits; activation, % at 3 µM;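 active = activation above its plate's cutoff, the mean activation of the plate's test wells plus 3 SD, cut at about 12% in these data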
Target sequence (Q8TDD5 whole entry, looked up): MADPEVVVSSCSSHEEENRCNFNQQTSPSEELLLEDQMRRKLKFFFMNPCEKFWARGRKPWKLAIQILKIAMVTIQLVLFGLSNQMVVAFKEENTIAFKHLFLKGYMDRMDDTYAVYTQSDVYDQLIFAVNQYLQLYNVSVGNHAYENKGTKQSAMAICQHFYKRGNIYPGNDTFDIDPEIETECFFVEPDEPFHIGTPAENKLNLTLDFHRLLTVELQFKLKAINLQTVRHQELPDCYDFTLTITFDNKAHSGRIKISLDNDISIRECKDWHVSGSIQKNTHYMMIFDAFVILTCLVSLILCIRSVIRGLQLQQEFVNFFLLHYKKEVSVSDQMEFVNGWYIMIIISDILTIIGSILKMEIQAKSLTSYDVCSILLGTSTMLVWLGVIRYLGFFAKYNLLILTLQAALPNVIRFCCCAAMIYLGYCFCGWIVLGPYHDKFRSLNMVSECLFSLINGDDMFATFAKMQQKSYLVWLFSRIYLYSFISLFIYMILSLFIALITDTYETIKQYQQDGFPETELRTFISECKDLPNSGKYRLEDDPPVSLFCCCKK
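Material: HEK293 cells stably carrying human TRPML3-YFP; compound dosing: single dose, 3 µM final nominal compound, 0.3% DMSO final; incubation: 1-h 37 °C dye load, 5-s basal, 120-s post-compound reads; technique: Fluo-8 intracellular calcium fluorescence, excitation 470-495 nm, emission 515-575 nm; read-out basis: percent activation from peak-to-basal fluorescence ratio, scaled between DMSO and carbachol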
GPR7 antag conf = confirmation of human GPR7 antagonists | shares compounds with GPR7 antagonist | GPR7-expressing cells, calcium fluorescence antagonist mode | inhibition, % at 4.4 µM | 2,400 compounds, 52% hits; in the data active = inhibition above about 24%;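 note: stimulated with the GPR7 agonist NPW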
MCHR1 antagonist = counter-screen for GPR7 antagonists: antagonists of human MCHR1. shares compounds with GPR7 antagonist. MCHR1-expressing cells, fluorescence antagonist assay. inhibition, % at 4.4 µM. 2,400 compounds, 62% hits. AID 2148; in the data active = inhibition above about 22%
Numbers stand for hits; n = inactive; x = not tested or not shown. Shown are actives, neighbours in structure and some others; about 2% of the full set was active somewhere.

SMILES	zfTRPN1 agonist	CRFR2-BP ag	GPR7 antagonist	CRFR2-BP antag	TRPML3 ag	GPR7 antag conf	MCHR1 antagonist
COc1ccc(S(=O)(=O)N2CCN(C(=O)c3cc(C)on3)CC2)cc1	x	n	x	n	x	x	x
CCOC(=O)N1CCN(S(=O)(=O)c2ccc(C(=O)N(CCCN(C)C)c3nc4ccc(CC)cc4s3)cc2)CC1	x	n	28	n	x	39	n
O=C(O)CSc1nc2ccccc2[nH]1	n	n	27	n	n	n	n
Clc1cccc(CN2CCN(c3nc4nonc4nc3NC3CC3)CC2)c1	n	n	27	n	n	n	n
COc1ccc(CN(C)C(=O)c2ccc(NS(=O)(=O)c3ccc(F)cc3)cc2)c(OC)c1	x	n	22.3	n	x	n	n
COc1cc(/C=N/NC(=O)CSCc2ccc([N+](=O)[O-])cc2)cc(OC)c1OC	n	n	22.4	n	n	25.7	22.6
O=C(Cn1cnc2ccccc21)Nc1ccc2c(c1)OCCCO2	x	n	x	n	x	x	x
O=c1c(/C=N/O)coc2ccc3ccccc3c12	n	n	27.2	n	n	n	n
Nc1ccccc1C#CC(=O)c1ccccc1	x	n	37	n	x	71	36
CC(C)(CO)NC(=O)Nc1ccc(Cl)c(Cl)c1	n	n	26	n	n	n	n
Cc1ccccc1N(CC(=O)NC1CCCCC1)C(=O)CCCC(=O)Nc1ccccn1	x	n	38	n	x	33	n
Cc1cccc(CN2CCN(c3nc4nonc4nc3NC3CC3)CC2)c1	n	n	n	n	n	x	x
O=C(Nc1ccccc1N1CCCCC1)c1ccc(-c2cc(Cl)ccc2Cl)o1	x	n	x	n	x	x	x
Cc1cccc(-c2ccc3c(c2)C2CC3CCN2C)c1 (configuration not stated)	x	n	x	n	x	x	x
COc1ccc(/C=C2\CCC(C3CCCC3)C2=O)c(OC)c1OC (configuration not stated)	x	n	n	n	x	x	x
Cc1ccc2c(c1)C(N1CCCC1=O)CC(c1ccco1)N2 (configuration not stated)	n	n	31.0	n	n	n	n
CCOC(=O)CSc1nnc(-c2ccccc2)o1	n	n	n	n	n	x	x
CCOc1ccc(CCNC(=O)c2cccc(NC3=NC4CS(=O)(=O)CC4S3)c2)cc1 (configuration not stated)	x	n	n	n	x	x	x
Nc1cnn(C2CCCO2)c(=O)n1 (configuration not stated)	n	n	24	n	n	n	n
O=C(COC(=O)COc1ccc(Cl)cc1)NCc1ccc2c(c1)OCO2	x	n	x	n	x	x	x
O=NN(CCc1ccncc1)c1ccc(OCc2ccccc2)cc1	n	n	24.8	n	n	49.6	43.3
O=C(Nc1ccc(S(=O)(=O)N2CCCC2)cc1)c1ccc(CN2CCc3ccccc3C2)cc1	n	n	28.4	n	n	47.3	63.2
CN(C(=O)COC(=O)Cn1cnc2ccccc21)C1CCCCC1	x	n	x	n	x	x	x
C/C(=N\NC(=O)c1ccc(Cl)cc1)c1ccc(Br)s1	n	n	n	n	n	x	x
COc1ccc(C(=O)N2CCN(c3ccc(C)cc3C)CC2)cc1OC	n	n	n	n	n	x	x
SMILES	zfTRPN1 agonist	CRFR2-BP ag	GPR7 antagonist	CRFR2-BP antag	TRPML3 ag	GPR7 antag conf	MCHR1 antagonist
CC12CCC(C(=O)Nc3cccc(NC(=O)C45CCC(C)(C(=O)O4)C5(C)C)n3)(OC1=O)C2(C)C	n	n	n	n	n	x	x
COC(=O)c1ccc(NC(=O)Nc2ccc([N+](=O)[O-])cc2)cc1	x	n	47	n	x	71	67
CNC[C@H](Cc1ccccc1)NC[C@@H](Cc1cccc2ccccc12)NCCc1ccc(C)cc1	x	n	43.4	n	x	67.3	75.8
NS(=O)(=O)c1ccc(NC(=O)CN2CCc3ccccc3C2)cc1	x	n	n	n	x	x	x
CN(C)C1=NC[C@H](Cc2ccccc2)N1CC1CCCC1	x	n	x	n	x	x	x
O=C(Oc1cccc(NC(=O)c2ccccc2Cl)c1)c1ccc([N+](=O)[O-])cc1	n	n	35	n	n	43	56
Cn1c(=O)n(C)c2cc(S(=O)(=O)Nc3ccccc3O)ccc21	n	n	n	n	n	x	x
O=C(NCc1ccncc1)C(=O)N/N=C/c1ccc(OCc2ccccc2)cc1	n	n	n	n	n	x	x
CC(=O)c1ccc(S(=O)(=O)N2CCN(C(=O)CN3C(=O)NC4(CCCC4)C3=O)CC2)cc1	x	n	x	n	x	x	x
COc1ccc(S(=O)(=O)N2CCCCCC2)cc1C(=O)N(C)CCOc1ccccc1	x	n	x	n	x	x	x
O=C(NCc1ccco1)/C(=C\c1ccc(F)cc1)NC(=O)c1ccco1	x	n	29	n	x	n	n
COc1ccc(Cl)cc1C(=O)NCCN(C)C	n	n	n	n	n	x	x
Cc1ccc(S(=O)(=O)CCC(=O)OCc2nnc(-c3ccccc3Br)o2)cc1	x	n	x	n	x	x	x
O=C(NC1CCCCC1)c1ccc(S(=O)(=O)NCc2ccco2)cc1	n	n	34	n	n	n	25
O=C(Oc1ccc(C(=S)N2CCC(O)CC2)cc1)c1ccc(Cl)cc1	n	n	26	n	n	34	38
CCOC(=O)c1ccc(NC(=S)N2CCC(O)CC2)cc1	n	n	n	n	n	x	x
CN(C)CCn1c(=N)n(CC(O)c2ccc(Cl)c(Cl)c2)c2ccccc21 (configuration not stated)	n	n	n	n	n	x	x
CCOc1ccccc1NC(=O)C1COc2ccccc2O1 (configuration not stated)	x	n	n	n	x	x	x
CCC(=O)N(CCC1(C(C)C)CCOC(C)(C)C1)C(C)c1cccs1 (configuration not stated)	n	n	25.0	n	n	n	n
O=C(Nc1ccc(Cl)cc1)c1cccc(NC2=NC3CS(=O)(=O)CC3S2)c1 (configuration not stated)	x	n	24	n	x	n	n
COc1ccccc1C(=O)N=C1SC2CS(=O)(=O)CC2N1c1ccccc1 (configuration not stated)	x	n	n	n	x	x	x
COc1cc(CNC(C)(C)CO)cc(Br)c1OCc1ccc(Cl)cc1Cl	n	n	29	n	n	57	57
Cc1cc(C(C)(C)C)ccc1OCCCCN1CCCC1	n	n	n	n	n	x	x
Cc1ccc(S(=O)(=O)N(Cc2ccc(F)cc2)Cc2ccco2)cc1	n	n	32.1	n	n	30.3	58.0
Cc1cc(NC(=O)C(C)SCC(=O)Nc2cc(C(F)(F)F)ccc2N2CCOCC2)no1 (configuration not stated)	x	n	x	n	x	x	x
CSc1ccc(NC(=O)NCCCN2CCC(Cc3ccccc3)CC2)cc1	x	n	29	n	x	26	33

Screening data from PubChem.
